Data on four molecules can be found in paper PMC5766692 (Journal of Ginseng Research, 2017).

The format of data set [1] is in vivo, Sprague Dawley rats. Conditions: rat plasma, oral WG, RG, FG extracts and free ginsenosides; for Time of first peak of the plasma concentration-time curve / Time of second peak of the plasma concentration-time curve: bimodal curve. The essentials:
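Male Sprague Dawley rats (240–260 g), fasted 12 h with water allowed, 5 per group. Dosed orally with 70% ethanol ginseng decoctions or a water mixture of pure ginsenosides (25, 86, 45, 42 mg/kg). Retro-orbital blood taken 0.083–36 h; plasma acetonitrile-precipitated with digoxin IS, dried, redissolved in methanol. Analysed by C18 UPLC-MS/MS in positive ion mode; profiles mean ± SD.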

The format of data set [2] is in vivo, Sprague Dawley rats. Conditions: rats, 30 min after oral RG, WG, FG extracts and free ginsenosides; heart, liver, spleen, lungs, kidneys, brain, muscle, testes.
A short description of data set [3]: Stability of the analytes in rat plasma under different conditions. The data set is classed as in vitro ADME. The following applies: for Freeze–thaw stability, accuracy (mean ± SD): three freeze (−80°C)-thaw (room temperature) cycles; for Long-term stability, accuracy (mean ± SD): −80°C for 1 mo. The essentials:
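Rat plasma QC samples (low, medium, high) run in five replicates by UPLC-MS/MS with digoxin IS. Long-term: stored at −80°C for 1 mo. Freeze–thaw: three cycles of −80°C freezing and room-temperature thawing. Post-preparative: extracted QC samples held in the autosampler at 15°C for 24 h. Precision […] taken as relative standard deviation of QC concentrations.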

Data set [4] in a line: Stability of the analytes in rat tissue homogenates under different conditions. Type of data set: in vitro ADME. Conditions: for Short-term stability, accuracy (mean ± SD) / Freeze–thaw stability, accuracy (mean ± SD) / Long-term stability, accuracy (mean ± SD): tissue; for Freeze–thaw stability, accuracy (mean ± SD): three freeze (−80°C)-thaw (room temperature) cycles; for Long-term stability, accuracy (mean ± SD): −80°C for 1 mo. The essentials: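 Tissues rinsed in pH 7.4 sodium phosphate buffer, 0.5 g homogenised in 1 mL saline, then acetonitrile and digoxin IS added. Supernatant dried and redissolved in methanol for UPLC-MS/MS. QC tissue samples run in five replicates after storage at −80°C for 1 mo. Brain QC samples also put through three −80°C/room-temperature freeze–thaw cycles.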

For data set [5] the following is noted: mouse; higher than free ginsenoside Re; cited from earlier work.

Turning to `CC(C)=CCC[C@](C)(O[C@@H]1O[C@H](CO[C@@H]2O[C@H](CO)[C@@H](O)[C@H](O)[C@H]2O)[C@@H](O)[C@H](O)[C@H]1O)[C@H]1CC[C@]2(C)[C@@H]1[C@H](O)C[C@@H]1[C@@]3(C)CC[C@H](O[C@@H]4O[C@H](CO)[C@@H](O)[C@H](O)[C@H]4O[C@@H]4O[C@H](CO)[C@@H](O)[C@H](O)[C@H]4O)C(C)(C)[C@@H]3CC[C@]12C` [Rb1], in data set [1], the “Time of the single peak of the plasma concentration-time curve” value lay within 8 to 10 h. Further, the “Tissue distribution (main tissues)” value in data set [2] is recorded as “mainly distributed in the heart”. In addition, the “Short-term stability, accuracy (mean ± SD)” value in data set [3] (plasma, spiked 2.0 μg/mL) is given as 91.3 ± 5.3%; in data set [3] (plasma, spiked 5.0 μg/mL), 91.5 ± 6.8%; in data set [3] (plasma, spiked 10 μg/mL) it was 94.4 ± 7.9%; in data set [4] (spiked 0.2 μg/mL), 102.4 ± 5.1%; in data set [4] (spiked 0.5 μg/mL), 101.1 ± 7.0%; in data set [4] (spiked 1.0 μg/mL), 105.0 ± 5.1%. Further, the “Freeze–thaw stability, accuracy (mean ± SD)” value in data set [3] (plasma, spiked 2.0 μg/mL) was found to be 96.2 ± 8.5%; in data set [3] (plasma, spiked 5.0 μg/mL) it was 103.3 ± 6.0%; in data set [3] (plasma, spiked 10 μg/mL), 98.5 ± 8.2%; in data set [4] (spiked 0.2 μg/mL) it was 108.5 ± 6.0%; in data set [4] (spiked 0.5 μg/mL) it was 109.2 ± 8.1%; in data set [4] (spiked 1.0 μg/mL), 103.7 ± 7.0%. Also, the “Long-term stability, accuracy (mean ± SD)” value in data set [3] (plasma, spiked 2.0 μg/mL) is 95.6 ± 7.7%; in data set [3] (plasma, spiked 5.0 μg/mL) it was 106.6 ± 6.8%; in data set [3] (plasma, spiked 10 μg/mL), 93.9 ± 8.5%; in data set [4] (spiked 0.2 μg/mL), 104.5 ± 8.6%; in data set [4] (spiked 0.5 μg/mL), 108.1 ± 6.7%; in data set [4] (spiked 1.0 μg/mL), 101.0 ± 8.7%. Besides, the “Post-preparative stability, accuracy (mean ± SD)” value in data set [3] (plasma, spiked 10 μg/mL, extracted samples in automatic sampler at 15°C for 24 h) is 94.5 ± 8.0%. For the same molecule, the “Stability in rat plasma during sample extraction and storage” value in data set [3] is reported as “stable”. For the same molecule, the “Stability in the various tissue homogenates during sample extraction and storage” value in data set [4] is recorded as “stable”.

Turning to `CC(C)=CCC[C@](C)(O[C@@H]1O[C@H](CO)[C@@H](O)[C@H](O)[C@H]1O)[C@H]1CC[C@]2(C)[C@@H]1[C@H](O)C[C@@H]1[C@@]3(C)CC[C@H](O[C@@H]4O[C@H](CO)[C@@H](O)[C@H](O)[C@H]4O[C@@H]4O[C@H](CO)[C@@H](O)[C@H](O)[C@H]4O)C(C)(C)[C@@H]3CC[C@]12C` [Rd], in data set [1], the “Time of first peak of the plasma concentration-time curve” value lay within 15 to 30 min. Besides, the “Time of second peak of the plasma concentration-time curve” value in data set [1] is 8 to 12 h. Further, in data set [2], the “Tissue distribution (main tissues)” value is “mainly distributed in the kidneys”. Further, the “Short-term stability, accuracy (mean ± SD)” value in data set [3] (plasma, spiked 0.1 μg/mL) is listed as 92.3 ± 4.3%; in data set [3] (plasma, spiked 1.0 μg/mL), 94.6 ± 5.2%; in data set [3] (plasma, spiked 2.0 μg/mL), 105.3 ± 6.0%; in data set [4] (spiked 0.2 μg/mL), 107.2 ± 7.3%; in data set [4] (spiked 0.5 μg/mL) it was 106.4 ± 8.5%; in data set [4] (spiked 1.0 μg/mL) it was 93.8 ± 5.1%. The “Freeze–thaw stability, accuracy (mean ± SD)” value was 92.5 ± 7.7% in data set [3] (plasma, spiked 0.1 μg/mL); 106.5 ± 6.5% in data set [3] (plasma, spiked 1.0 μg/mL); 104.3 ± 8.6% in data set [3] (plasma, spiked 2.0 μg/mL); 96.5 ± 8.4% in data set [4] (spiked 0.2 μg/mL); 95.7 ± 9.5% in data set [4] (spiked 0.5 μg/mL); 99.6 ± 3.4% in data set [4] (spiked 1.0 μg/mL). For the same molecule, the “Long-term stability, accuracy (mean ± SD)” value in data set [3] (plasma, spiked 0.1 μg/mL) is 93.6 ± 8.5%; in data set [3] (plasma, spiked 1.0 μg/mL) it was 102.3 ± 9.6%; in data set [3] (plasma, spiked 2.0 μg/mL) it was 102.5 ± 2.3%; in data set [4] (spiked 0.2 μg/mL) it was 95.5 ± 5.6%; in data set [4] (spiked 0.5 μg/mL), 92.0 ± 9.4%; in data set [4] (spiked 1.0 μg/mL) it was 94.4 ± 7.0%. The “Stability in rat plasma during sample extraction and storage” value in data set [3] is reported as “stable”. For the same molecule, in data set [4], the “Stability in the various tissue homogenates during sample extraction and storage” value is “stable”.

`CC(C)=CCC[C@](C)(O[C@@H]1O[C@H](CO)[C@@H](O)[C@H](O)[C@H]1O)[C@H]1CC[C@]2(C)[C@@H]1[C@H](O)C[C@@H]1[C@@]3(C)CC[C@H](O)C(C)(C)[C@@H]3[C@@H](O[C@@H]3O[C@H](CO)[C@@H](O)[C@H](O)[C@H]3O[C@@H]3O[C@@H](C)[C@H](O)[C@@H](O)[C@H]3O)C[C@]12C` [Re]: the “Time of first peak of the plasma concentration-time curve” value in data set [1] was in the range of 15 to 30 min. The “Time of second peak of the plasma concentration-time curve” value in data set [1] was 8 to 12 h. Besides, the “Tissue distribution (main tissues)” value in data set [2] is “mainly distributed in the heart and lungs”. The “Short-term stability, accuracy (mean ± SD)” value in data set [3] (plasma, spiked 0.1 μg/mL) is reported as 102.5 ± 9.0%; in data set [3] (plasma, spiked 0.5 μg/mL), 94.4 ± 4.4%; in data set [3] (plasma, spiked 1.0 μg/mL) it was 97.6 ± 3.5%; in data set [4] (spiked 0.01 μg/mL), 92.2 ± 8.7%; in data set [4] (spiked 0.05 μg/mL), 96.6 ± 2.8%; in data set [4] (spiked 0.2 μg/mL) it was 92.4 ± 4.8%. Also, the “Freeze–thaw stability, accuracy (mean ± SD)” value was 93.3 ± 6.2% in data set [3] (plasma, spiked 0.1 μg/mL); 97.5 ± 7.0% in data set [3] (plasma, spiked 0.5 μg/mL); 99.0 ± 7.4% in data set [3] (plasma, spiked 1.0 μg/mL); 92.7 ± 8.0% in data set [4] (spiked 0.01 μg/mL); 103.5 ± 5.5% in data set [4] (spiked 0.05 μg/mL); 100.7 ± 7.4% in data set [4] (spiked 0.2 μg/mL). The “Long-term stability, accuracy (mean ± SD)” value in data set [3] (plasma, spiked 0.1 μg/mL) is listed as 96.6 ± 4.1%; in data set [3] (plasma, spiked 0.5 μg/mL), 98.7 ± 5.0%; in data set [3] (plasma, spiked 1.0 μg/mL), 92.2 ± 7.4%; in data set [4] (spiked 0.01 μg/mL), 93.2 ± 5.8%; in data set [4] (spiked 0.05 μg/mL), 105.5 ± 9.4%; in data set [4] (spiked 0.2 μg/mL) it was 103.8 ± 6.5%. For the same molecule, in data set [3], the “Stability in rat plasma during sample extraction and storage” value is “stable”. Besides, the “Stability in the various tissue homogenates during sample extraction and storage” value in data set [4] is “stable”. Also, in data set [5], the “Absorption of ginsenoside Re from ginseng berry extract” value is on record as 0.33–0.75%.

On to `CC(C)=CCC[C@](C)(O[C@@H]1O[C@H](CO)[C@@H](O)[C@H](O)[C@H]1O)[C@H]1CC[C@]2(C)[C@@H]1[C@H](O)C[C@@H]1[C@@]3(C)CC[C@H](O)C(C)(C)[C@@H]3[C@@H](O[C@@H]3O[C@H](CO)[C@@H](O)[C@H](O)[C@H]3O)C[C@]12C` [Rg1], for which the “Time of first peak of the plasma concentration-time curve” value in data set [1] was in the range of 15 to 30 min. In addition, the “Time of second peak of the plasma concentration-time curve” value in data set [1] was in the range of 8 to 12 h. In addition, the “Tissue distribution (main tissues)” value in data set [2] was “extensively distributed in the heart, lungs, and kidneys”. For the same molecule, the “Short-term stability, accuracy (mean ± SD)” value in data set [3] (plasma, spiked 0.5 μg/mL) amounted to 102.0 ± 6.4%; in data set [3] (plasma, spiked 1.0 μg/mL), 93.2 ± 7.0%; in data set [3] (plasma, spiked 2.0 μg/mL), 92.1 ± 8.6%; in data set [4] (spiked 0.01 μg/mL) it was 92.2 ± 2.3%; in data set [4] (spiked 0.05 μg/mL) it was 102.5 ± 3.1%; in data set [4] (spiked 0.2 μg/mL) it was 92.3 ± 6.6%. Besides, the “Freeze–thaw stability, accuracy (mean ± SD)” value stood at 106.1 ± 3.4% in data set [3] (plasma, spiked 0.5 μg/mL); 107.0 ± 8.2% in data set [3] (plasma, spiked 1.0 μg/mL); 94.3 ± 4.0% in data set [3] (plasma, spiked 2.0 μg/mL); 100.2 ± 3.6% in data set [4] (spiked 0.01 μg/mL); 93.5 ± 9.1% in data set [4] (spiked 0.05 μg/mL); 95.3 ± 6.6% in data set [4] (spiked 0.2 μg/mL). Moreover, the “Long-term stability, accuracy (mean ± SD)” value in data set [3] (plasma, spiked 0.5 μg/mL) was found to be 103.7 ± 8.0%; in data set [3] (plasma, spiked 1.0 μg/mL) it was 103.1 ± 9.4%; in data set [3] (plasma, spiked 2.0 μg/mL), 94.6 ± 5.6%; in data set [4] (spiked 0.01 μg/mL), 101.9 ± 5.3%; in data set [4] (spiked 0.05 μg/mL) it was 94.7 ± 7.4%; in data set [4] (spiked 0.2 μg/mL), 92.3 ± 7.5%. In addition, the “Stability in rat plasma during sample extraction and storage” value in data set [3] is on record as “stable”. In addition, the “Stability in the various tissue homogenates during sample extraction and storage” value in data set [4] is “stable”.
